25 compounds from ChEMBL document CHEMBL4311988, “Identification of novel non-nucleoside vinyl-stilbene analogs as potent norovirus replication inhibitors with a potential host-targeting mechanism” (Eur J Med Chem, 2019) can be followed below.

SMILES strings stand for the structures.

The nature of data set [1]: Cytotoxicity against human HG23 cells assessed as cell viability at 10 uM after 3 days by tetrazolium dye based assay relative to control. To be noted: read-out: Activity. Put shortly:
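HG23 cells were treated with DMSO or compound for 3 days, at 10 μM for single-point testing or across a dose range for CC50. Viability was read with a tetrazolium salt (EZ-CYTOX) reagent. Values are means of the most representative triplicate experiment with standard deviations.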

In the next data set the test system is Norovirus. Put plainly: Antiviral activity against human norovirus infected in human HG23 cells assessed as inhibition of viral replication at 10 uM after 3 days by qRT-PCR analysis relative to control. The class given is functional. Details: scale not given: the % may be the effect or the level left.

Regarding `COc1cc(/C=C/c2cc(O)c(CCO)c(O)c2)cc(OC)c1`, the viability at 72 h, 10 µM in data set [1] stood at 99%. In addition, the Activity in the data set with Norovirus is on record as 200.8%.
For `C=Cc1c(OC)cc(/C=C\c2ccc(C(=O)N3CCN(Cc4ccc(C(F)(F)F)cc4)CC3)cc2)cc1OC`, in data set [1], the viability at 72 h, 10 µM was 90.9%. Further, the Activity in the data set on Norovirus stood at 64.9%.
Take `C=Cc1c(OC)cc(/C=C/c2ccc(C(=O)Nc3ccc(C(F)(F)F)cc3)cc2)cc1OC`: the viability at 72 h, 10 µM in data set [1] turned out to be 92.5%. Besides, the Activity in the data set on Norovirus amounted to 70.8%.
`Brc1ccc(/C=C/c2ccccc2)cc1`: in data set [1], the viability at 72 h, 10 µM came out at 130%. Besides, in the data set on Norovirus, the Activity is listed as 54.5%.
On to `C=Cc1c(OC)cc(/C=C/c2ccc(OCOC)cc2)cc1OC`, for which, in data set [1], the viability at 72 h, 10 µM came to 97.5%. Besides, in the data set on Norovirus, the Activity was 165.7%.
As to `C=Cc1c(OC)cc(/C=C/c2ccc(C(=O)N3CCN(C(C)C)CC3)cc2)cc1OC`, the viability at 72 h, 10 µM in data set [1] came out at 60.5%. Besides, the Activity in the data set on Norovirus is on record as 55.3%.
Turning to `C#CCOC(=O)c1ccc(/C=C/c2cc(OC)c(C=C)c(OC)c2)cc1`, the viability at 72 h, 10 µM in data set [1] turned out to be 103%. In the data set with Norovirus, the Activity stood at 71.3%.
As for `C=Cc1c(OC)cc(/C=C/c2ccc(C(=O)N3CCN(Cc4ccc(OC)cc4)CC3)cc2)cc1OC`, the viability at 72 h, 10 µM in data set [1] was determined as 21.5%. Also, in the data set with Norovirus, the Activity was 30.4%.
Turning to `C=Cc1c(OC)cc(/C=C/c2ccc(C(=O)OC)cc2)cc1OC`, in data set [1], the viability at 72 h, 10 µM stood at 111%. In addition, the Activity with Norovirus is recorded as 58.2%.
Turning to `COc1cc(/C=C/c2cc(OC)cc(OC)c2)cc(OC)c1`, the viability at 72 h, 10 µM in data set [1] turned out to be 99.2%. For the same compound, the Activity with Norovirus is recorded as 119%.
As to `C=Cc1c(OC)cc(/C=C/c2ccc(C(=O)OCc3ccc(F)cc3)cc2)cc1OC`, the viability at 72 h, 10 µM in data set [1] amounted to 101%. Besides, in the data set with Norovirus, the Activity is reported as 36%.
The like results for `COc1cc(/C=C/c2cc(OC)c(CCO)c(OC)c2)cc(OC)c1` were, in that order, 99.8% and 272.8%.
Turning to `C=Cc1c(OC)cc(/C=C/c2cccc(C(F)(F)F)c2)cc1OC`, the viability at 72 h, 10 µM in data set [1] was found to be 98.4%. In the data set with Norovirus, the Activity was found to be 66.6%.
The like results for `OCCc1ccc(/C=C/c2ccccc2)cc1` were, in that order, 101% and 43.2%.
Take `C=Cc1ccc(/C=C/c2cc(OC)cc(OC)c2)cc1`: the viability at 72 h, 10 µM in data set [1] was determined as 138%. For the same compound, in the data set with Norovirus, the Activity worked out at 77.1%.
The like results for `C=Cc1c(OC)cc(/C=C/c2cc(OC)cc(OC)c2)cc1OC` were, in that order, 99.6% and 43.4%.
The like results for `C=Cc1c(OC)cc(/C=C/c2ccc(C(=O)NCCc3ccccc3)cc2)cc1OC` were, in that order, 99.7% and 28.4%.
Turning to `CCc1c(OC)cc(/C=C/c2cc(OC)cc(OC)c2)cc1OC`, the viability at 72 h, 10 µM in data set [1] is 69.3%. In addition, in the data set on Norovirus, the Activity was found to be 94%.
Turning to `C=CCNC(=O)c1ccc(/C=C/c2cc(OC)c(C=C)c(OC)c2)cc1`, the viability at 72 h, 10 µM in data set [1] turned out to be 91.6%. Also, the Activity in the data set on Norovirus was determined as 62.4%.
In the case of `C=Cc1c(OC)cc(/C=C/c2ccc(C(=O)OCc3ccccc3)cc2)cc1OC`, in data set [1], the viability at 72 h, 10 µM turned out to be 106%. Moreover, in the data set with Norovirus, the Activity amounted to 134.9%.
For the compound `C=Cc1c(OC)cc(/C=C/c2ccc(C(=O)OCc3ccc(C(F)(F)F)cc3)cc2)cc1OC`, in data set [1], the viability at 72 h, 10 µM came out at 109%. Moreover, the Activity in the data set on Norovirus came to 58.4%.
With `COc1cc(/C=C/c2cc(OC)c(Br)c(OC)c2)cc(OC)c1`, in data set [1], the viability at 72 h, 10 µM turned out to be 99.7%. In addition, the Activity in the data set with Norovirus is 184.9%.
As for `C=Cc1c(OC)cc(CCc2ccc(C(=O)N3CCN(Cc4ccc(C(F)(F)F)cc4)CC3)cc2)cc1OC`, the viability at 72 h, 10 µM in data set [1] came to 77.3%. For the same compound, in the data set on Norovirus, the Activity is recorded as 132.1%.
As for `C=Cc1ccc(/C=C/c2ccccc2)cc1`, the viability at 72 h, 10 µM in data set [1] was determined as 102%. The Activity in the data set on Norovirus is 26.5%.
As for `C=Cc1c(OC)cc(/C=C/c2ccc(C(=O)N3CCN(Cc4ccc(F)cc4)CC3)cc2)cc1OC`, the viability at 72 h, 10 µM in data set [1] worked out at 55.7%. Also, the Activity in the data set with Norovirus came to 12.1%.
